Each structure is given as a SMILES string. Read-outs that look alike come from different tables or passages of the source.

The subject of assay [1] is P. falciparum TM4/8.2 (wild type PfDHFR). Kind of assay: In vitro antimalarial activity, 3H-hypoxanthine incorporation, TM4/8.2. Format: cell-based. Particulars: Plasmodium falciparum.
Another assay concerns the target PfDHFR-WT (Plasmodium falciparum, UniProt P13922, N108S/R59C). Kind of assay: DHFR enzyme inhibition assay, wild type. Format: biochemical.
Another assay addresses T1, HsDHFR (Homo sapiens, UniProt P00374).
T1 sequence (P00374 1-187): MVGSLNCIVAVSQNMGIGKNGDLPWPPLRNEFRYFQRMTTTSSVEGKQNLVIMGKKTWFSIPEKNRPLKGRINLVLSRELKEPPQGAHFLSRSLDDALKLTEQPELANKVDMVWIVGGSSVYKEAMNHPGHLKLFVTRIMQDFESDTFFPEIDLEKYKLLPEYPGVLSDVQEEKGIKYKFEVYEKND
Briefly: biochemical.

The target in a further assay is PfDHFR-QM (Plasmodium falciparum, UniProt P13922, I164L/N51I). Kind of assay: DHFR enzyme inhibition assay, quadruple mutant. Type of assay: biochemical.
In assay [2] the test system is P. falciparum V1/S (QM PfDHFR). Briefly: In vitro antimalarial activity, 3H-hypoxanthine incorporation, V1S. Format: cell-based. The following applies: Plasmodium falciparum, read-out: IC50 PfV1S. The method in brief:
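P. falciparum V1/S (quadruple-mutant PfDHFR, chloroquine-resistant) grown in human erythrocytes at 37 °C under 3% CO2. Medium was RPMI 1640 with 25 mM HEPES, 0.2% NaHCO3, 40 µg/mL gentamicin and 8% human serum. Activity was measured by ³H-hypoxanthine incorporation.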

For another assay, the system named is KB cells. Briefly: Cytotoxicity, sulforhodamine B staining, KB. The following applies: Homo sapiens, read-out: IC50 KB. Format: cell-based.
Setting [3] is: read-out: IC50 PfTM4/8.2, WT P. falciparum, drug sensitive strain.

Consider `COc1ccccc1CCNCc1c(N)nc(N)nc1C1CC1` [7 d, 6‐Cyclopropyl‐5‐{[(2‐methoxyphenethyl)amino]methyl}pyrimidine‐2,4‐diamine], for which the IC50 in assay [1] (setting [3]) is 25 ± 1 µM; in assay [2], 35 ± 4 µM; in the assay on KB cells, > 100 µM. Also, the Ki on PfDHFR-WT worked out at 0.015 ± 0.001 µM; on HsDHFR, 1.59 ± 0.029 µM; on PfDHFR-QM, 0.031 ± 0.002 µM.
In the case of `Nc1nc(N)c(CNCCc2ccc(F)cc2)c(C2CC2)n1` [7 i, 6‐Cyclopropyl‐5‐{[(4‐fluorophenethyl)amino]methyl}pyrimidine‐2,4‐diamine], the IC50 in assay [1] (setting [3]) was 23 ± 3 µM; in assay [2] it was 48 ± 5 µM; in the assay on KB cells it was > 100 µM. The Ki at PfDHFR-WT turned out to be 0.0057 ± 0.0005 µM; on HsDHFR, 0.212 ± 0.012 µM; on PfDHFR-QM, 0.035 ± 0.002 µM.
As to `Nc1nc(N)c(CNCCc2ccc(Cl)cc2)c(C2CC2)n1` [7 l, 6‐Cyclopropyl‐5‐{[(4‐chlorophenethyl)amino]methyl}pyrimidine‐2,4‐diamine], the IC50 was found to be 5 ± 0.6 µM in assay [1] (setting [3]), 18 ± 3 µM in assay [2] and 70 ± 0.5 µM in the assay with KB cells. Besides, the results for the Ki on PfDHFR-WT, at HsDHFR and on PfDHFR-QM were 0.0025 ± 0.0002 µM, 0.142 ± 0.006 µM and 0.027 ± 0.0001 µM, respectively.
For the molecule `COc1ccccc1CCNCc1c(N)nc(N)nc1C1CCCCC1` [7 o, 6‐Cyclohexyl‐5‐{[(2‐methoxyphenethyl)amino]methyl}pyrimidine‐2,4‐diamine], the IC50 in assay [1] (read-out: IC50 PfTM4/8.2) stood at 3.7 ± 0.3 µM; in assay [2], 9.4 ± 1.9 µM; in the assay on KB cells, 22 ± 0.3 µM. The Ki at PfDHFR-WT was 0.128 ± 0.009 µM; at HsDHFR, > 500 µM; at PfDHFR-QM, 0.126 ± 0.009 µM.

Values taken from PMC9827987 (Chemmedchem, 2022).
